This note sets out measurements from ChEMBL document CHEMBL1126658, “Thyroid hormone uptake by hepatocytes: structure-activity relationships of phenylanthranilic acids with inhibitory activity” (J Med Chem, 1993).

SMILES strings stand for the structures.

For this assay, the system named is H4. Kind of assay: Compound is evaluated for the inhibition of [125I]T3 uptake by H4 rat hepatoma cells at 0.1 mM. The format is functional. The method in brief:
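H4 rat hepatoma cells grown in DMEM/10% FCS at 37 °C, plated to confluence (2 × 10^6 cells/well), then held overnight in serum-free DMEM. Fresh medium with 10^-11 M [125I]T3 plus test substance (final 0.1 mM from DMSO/ethanol stock; solvent-matched controls), 2 min at 37 °C. Five PBS pH 7.4 washes, 0.1 M NaOH lysis, cell-associated radioactivity counted. Nondisplaceable uptake taken with 10^-5 M unlabeled T3. Percent inhibition vs control, ≥5 replicates.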
Broadly, the inhibition is the relative decrease from the control value, in per cent. Compound `O=C(O)c1ccccc1Nc1ccccc1Cl` yielded an inhibition at 100 µM of 44.6%.

Consider `O=C(O)c1ccccc1Nc1c(Cl)cccc1Cl`, for which at 100 µM the inhibition was 54.6%.

Turning to `COc1ccc(Nc2ccccc2C(=O)O)cc1C(F)(F)F`, the inhibition at 100 µM stood at 54%.

Compound `O=C(O)c1ccccc1Nc1cc(Cl)ccc1Cl` registered an inhibition at 100 µM of 43.2%.

Regarding `O=C(O)c1ccccc1Nc1cccc(C(F)(F)F)c1` [FLUFENAMIC ACID], the inhibition at 100 µM was found to be 64.4%.

`O=C(O)c1ccccc1Nc1cc(Br)cc(Br)c1` displayed an inhibition at 100 µM of 39.1%.

`O=C(O)c1ccccc1Nc1ccc(Cl)c(C(F)(F)F)c1` gave an inhibition at 100 µM of 51%.

In turn, `O=C(O)c1ccccc1Nc1cccc(Br)c1` gave an inhibition at 100 µM of 48.1%.

`O=C(O)c1ccccc1Nc1ccccc1` [FENAMIC ACID] returned an inhibition at 100 µM of 28%.

Compound `O=C(O)c1ccccc1Nc1cc(Cl)cc(Cl)c1` came in with an inhibition at 100 µM of 60.6%.

`O=C(O)c1ccccc1Nc1cccc(O)c1` had an inhibition at 100 µM of 6.6%.

On to `Cc1cccc(Nc2ccccc2)c1C`, for which the inhibition at 100 µM is 35.4%.

Compound `O=C(O)Cc1ccccc1Nc1c(Cl)cccc1Cl` [DICLOFENAC] registered an inhibition at 100 µM of 38%.

`O=C(O)c1ccccc1Nc1cccc(Cl)c1Cl` [CLOFENAMIC ACID] returned an inhibition at 100 µM of 56.6%.

The compound `O=C(O)c1ccccc1Nc1ccc(Cl)c(Cl)c1` came in with an inhibition at 100 µM of 55.6%.

For the compound `O=C(O)c1ccccc1Nc1cccc(Cl)c1`, the inhibition at 100 µM was found to be 51.4%.

Take `Cc1cccc(C)c1Nc1ccccc1C(=O)O`: 100 µM produced 48% inhibition.

With `N#Cc1cccc(Nc2ccccc2C(=O)O)c1`, 100 µM produced 11.6% inhibition.

The compound `Cc1cccc(Nc2ccccc2C(=O)O)c1` came in with an inhibition at 100 µM of 30%.

In turn, `O=C(O)c1ccccc1Nc1cccc(OC(F)(F)C(F)F)c1` yielded an inhibition at 100 µM of 57%.

In the case of `Cc1ccc(Cl)c(Nc2ccccc2C(=O)O)c1Cl` [MECLOFENAMIC ACID], the inhibition at 100 µM was determined as 74.2%.

For `O=C(O)c1ccccc1Nc1cc(C(F)(F)F)cc(C(F)(F)F)c1`, testing at 100 µM gave an inhibition of 39.5%.

Consider `O=C(O)c1ccccc1Nc1cccc(I)c1`, for which 100 µM produced 40% inhibition.

Consider `Cc1cccc(Nc2ccccc2C(=O)O)c1C` [MEFENAMIC ACID], for which the inhibition at 100 µM amounted to 60.9%.
